Measured values reported in ChEMBL document CHEMBL1154929, “Novel tetrahydrochinoline derived CETP inhibitors” (Bioorg Med Chem Lett, 2010).

Columns and labels:
[1] = target: T1, Cholesteryl ester transfer protein (Homo sapiens, UniProt P11597); test: Inhibition of CETP assessed as cholesterol ester transfer after 4 hrs by microemulsion based fluorescence assay
T1 sequence (P11597 whole entry): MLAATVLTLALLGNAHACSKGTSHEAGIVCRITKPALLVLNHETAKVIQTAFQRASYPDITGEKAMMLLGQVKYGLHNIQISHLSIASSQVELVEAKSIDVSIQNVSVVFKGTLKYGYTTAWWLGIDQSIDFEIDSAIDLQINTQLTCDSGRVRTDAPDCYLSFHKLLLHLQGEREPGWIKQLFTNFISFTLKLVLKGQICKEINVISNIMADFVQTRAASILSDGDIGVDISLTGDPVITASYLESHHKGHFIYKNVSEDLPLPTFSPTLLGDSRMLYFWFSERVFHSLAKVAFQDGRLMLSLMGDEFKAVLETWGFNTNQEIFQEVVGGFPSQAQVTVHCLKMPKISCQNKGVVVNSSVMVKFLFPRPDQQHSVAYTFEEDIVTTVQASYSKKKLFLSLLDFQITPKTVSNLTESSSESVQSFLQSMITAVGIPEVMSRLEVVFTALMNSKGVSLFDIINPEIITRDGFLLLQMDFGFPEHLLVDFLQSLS
How it was run: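 CETP-containing sample (1–3 µg CETP enriched from human plasma) incubated at 37 °C for 4 h with compound in DMSO and a liposome emulsion (1 vol donor, 1 vol buffer, 2 vol acceptor). Liposomes were made by dioxane injection into 50 mM Tris/HCl pH 7.3, 150 mM NaCl, 2 mM EDTA, then sonicated. Read-out was the fluorescence increase versus a DMSO control.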

[2] = Half life in dog plasma; assay type: ADME, organism-based, Canis lupus familiaris
[3] = target: T1, Cholesteryl ester transfer protein; test: Inhibition of human plasma CETP assessed as cholesterol ester transfer after 24 hrs by fluorescence assay; assay type: cell-free
How it was run: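 Donor liposomes (12% v/v) and compound in DMSO (2% v/v) added to human plasma (86% v/v) and incubated at 37 °C for 24 h. Transfer was taken as the fluorescence change at 510/520 nm, compared with a DMSO control.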

[4] = Oral bioavailability in rat; assay type: ADME, organism-based; conditions: in vivo
[5] = Oral bioavailability in dog; assay type: ADME, organism-based, Canis lupus familiaris; conditions: in vivo
[6] = target: T1, Cholesteryl ester transfer protein; test: Inhibition of human plasma CETP assessed as [3H]cholesterol ester transfer after 18 hrs by scintillation proximity assay; assay type: cell-free
How it was run: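 Scintillation proximity assay. HDL-³H-cholesteryl ester (~50,000 cpm) and biotin-LDL were incubated at 37 °C for 18 h with CETP (1 mg/ml stock) in […]/0.15 M NaCl/0.1% BSA/0.05% NaN₃ pH 7.4. Compound was dissolved in 10% DMSO/1% BSA. Streptavidin SPA beads were added with 1 h shaking, then scintillation counting. Buffer-only and CETP incubations served as controls.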

[7] = Half life in rat plasma; assay type: ADME, organism-based
[8] = Half life in mouse plasma; assay type: ADME, organism-based

Row | Compound | IC50 [1] | other results
1 | CC1(C)Cc2nc(C3CCCC3)c(C(=O)c3ccc(C(F)(F)F)cc3)c(N3CCCC3)c2[C@@H](O)C1 | 4000 nM | –
2 | CC(C)c1c(C(=O)c2ccc(C(F)(F)F)cc2)c(C2CCCC2)nc2c1[C@@H](O)CC1(CCC1)C2 | 300 nM | –
3 | CC1(C)Cc2nc(C3CCCC3)c(C(=O)c3ccc(C(F)(F)F)cc3)c(C3CCNCC3)c2[C@@H](O)C1 | > 20000 nM | –
4 | CC1(C)Cc2nc(C3CCCC3)c([C@@H](F)c3ccc(C(F)(F)F)cc3)c(C3CCCCC3)c2[C@@H](O)C1 | 25 nM | half-life [2]: 8.6 h; IC50 [3]: 50 nM; bioavailability [4]: 44%; bioavailability [5]: 74%; IC50 [6]: 7 nM; half-life [7]: 7.2 h; half-life [8]: 5 h
5 | CC1(C)Cc2nc(C3CCCC3)c(C(=O)c3ccc(C(F)(F)F)cc3)c(C3CCN(C(=O)OCc4ccccc4)CC3)c2[C@@H](O)C1 | 500 nM | –
6 | CCCc1c(C(=O)c2ccc(C(F)(F)F)cc2)c(C2CCCC2)nc2c1[C@@H](O)CC1(CCC1)C2 | 600 nM | –
7 | CC1(C)Cc2nc(C3CCCC3)c(C(=O)c3ccc(C(F)(F)F)cc3)c(CCl)c2[C@@H](O)C1 | 15000 nM | –
8 | CC(C)c1c(C(=O)c2ccc(C(F)(F)F)cc2)c(C2CCCC2)nc2c1[C@@H](O)CC(C)(C)C2 | 600 nM | –
9 | CC1(C)Cc2nc(C3CCCC3)c(C(=O)c3ccc(C(F)(F)F)cc3)c(C3CC3)c2[C@@H](O)C1 | 3000 nM | –
10 | CCCCCc1c(C(=O)c2ccc(C(F)(F)F)cc2)c(C2CCCC2)nc2c1[C@@H](O)CC(C)(C)C2 | 2000 nM | –
11 | CC1(C)Cc2nc(C3CCCC3)c(C(=O)c3ccc(C(F)(F)F)cc3)c(CN3CCCCC3)c2[C@@H](O)C1 | 15000 nM | –
12 | CCC(C)c1c(C(=O)c2ccc(C(F)(F)F)cc2)c(C2CCCC2)nc2c1[C@@H](O)CC(C)(C)C2 (stereo not given in full) | 2000 nM | –
13 | CC1(C)Cc2nc(C3CCCC3)c([C@@H](O)c3ccc(C(F)(F)F)cc3)c(C3CCCCC3)c2[C@@H](O)C1 (relative stereo) | 100 nM | –
14 | CCc1c(C(=O)c2ccc(C(F)(F)F)cc2)c(C2CCCC2)nc2c1[C@@H](O)CC(C)(C)C2 | 4500 nM | –
15 | O[C@@H](c1ccc(C(F)(F)F)cc1)c1c(C2CCCC2)nc2c(c1C1CCCCC1)[C@@H](O)CC1(CCC1)C2 | 100 nM | –
16 | CCOC(=O)c1c(C(=O)c2ccc(C(F)(F)F)cc2)c(C2CCCC2)nc2c1[C@@H](O)CC(C)(C)C2 | > 20000 nM | –
17 | CC1(C)Cc2nc(C3CCCC3)c(C(=O)c3ccc(C(F)(F)F)cc3)c(CC(F)(F)F)c2[C@@H](O)C1 | 3000 nM | –

Continued by falling IC50 [1], values first:

Row | IC50 [1] | Compound | other results
18 | 90 nM | CC1(C)Cc2nc(C3CCCC3)c(C(=O)c3ccc(C(F)(F)F)cc3)c(C3CCCC3)c2[C@@H](O)C1 | –
19 | 80 nM | CC(C)c1nc2c(c(C3CCCCC3)c1[C@@H](O)c1ccc(C(F)(F)F)cc1)[C@@H](O)CC(C)(C)C2 (relative stereo) | –
20 | 70 nM | CC(C)c1nc2c(c(C3CCCCC3)c1C(=O)c1ccc(C(F)(F)F)cc1)[C@@H](O)CC(C)(C)C2 | –
21 | 70 nM | O=C(c1ccc(C(F)(F)F)cc1)c1c(C2CCCC2)nc2c(c1C1CCCC1)[C@@H](O)CC1(CCC1)C2 | –
22 | 70 nM | CC(C)c1nc2c(c(C3CCCCC3)c1[C@@H](O)c1ccc(C(F)(F)F)cc1)[C@@H](O)CC1(CCC1)C2 | –
23 | 60 nM | CC1(C)Cc2nc(C3CCCC3)c(C(=O)c3ccc(C(F)(F)F)cc3)c(C3CCCCC3)c2[C@@H](O)C1 | –
24 | 55 nM | O=C(c1ccc(C(F)(F)F)cc1)c1c(C2CCCC2)nc2c(c1C1CCCCC1)[C@@H](O)CC1(CCC1)C2 | –
25 | 39 nM | CC1(C)Cc2nc(C3CCCC3)c(Cc3ccc(C(F)(F)F)cc3)c(C3CCCCC3)c2[C@@H](O)C1 | IC50 [3]: 300 nM
26 | 33 nM | CC(C)c1nc2c(c(C3CCCCC3)c1C(=O)c1ccc(C(F)(F)F)cc1)[C@@H](O)CC1(CCC1)C2 | –
27 | 31 nM | CC1(C)Cc2nc(C3CCCC3)c([C@@H](F)c3ccc(C(F)(F)F)cc3)c(-c3ccc(F)cc3)c2[C@@H](O)C1 | –
28 | 30 nM | CC(C)c1nc2c(c(C3CCCCC3)c1[C@@H](F)c1ccc(C(F)(F)F)cc1)[C@@H](O)CC(C)(C)C2 | IC50 [3]: 75 nM; IC50 [6]: 23 nM
29 | 24 nM | CC(C)c1nc2c(c(-c3ccc(F)cc3)c1[C@@H](F)c1ccc(C(F)(F)F)cc1)[C@@H](O)CC1(CCC1)C2 | –
30 | 22 nM | O[C@H]1CC2(CCC2)Cc2nc(C3CCCC3)c([C@@H](F)c3ccc(C(F)(F)F)cc3)c(C3CCCCC3)c21 | IC50 [3]: 60 nM; IC50 [6]: 62 nM
31 | 17 nM | CC(C)c1nc2c(c(C3CCCCC3)c1[C@@H](F)c1ccc(C(F)(F)F)cc1)[C@@H](O)CC1(CCC1)C2 | IC50 [3]: 70 nM; IC50 [6]: 33 nM
